Experimental data taken from ChEMBL document CHEMBL2169759, “A new class of selective and potent 7-dehydrocholesterol reductase inhibitors” (J Med Chem, 2012).
The source made the active and inactive calls. The rule behind the calls is not given here.

Tests used:
[1] = test system: Saccharomyces cerevisiae; assay: Antifungal activity against Saccharomyces cerevisiae DSM 1333 after 36 hrs by disc diffusion method; assay type: organism-based; settings: in vivo
[2] = target: T1, 7-dehydrocholesterol reductase (Homo sapiens, UniProt Q9UBM7); assay: Inhibition of […]-mediated cholesterol biosynthesis in human HL60 cells assessed as inhibition of 2-[13C]acetate after 24 hrs GC/MS analysis; assay type: cell-based, HL-60
T1 sequence (Q9UBM7 whole entry): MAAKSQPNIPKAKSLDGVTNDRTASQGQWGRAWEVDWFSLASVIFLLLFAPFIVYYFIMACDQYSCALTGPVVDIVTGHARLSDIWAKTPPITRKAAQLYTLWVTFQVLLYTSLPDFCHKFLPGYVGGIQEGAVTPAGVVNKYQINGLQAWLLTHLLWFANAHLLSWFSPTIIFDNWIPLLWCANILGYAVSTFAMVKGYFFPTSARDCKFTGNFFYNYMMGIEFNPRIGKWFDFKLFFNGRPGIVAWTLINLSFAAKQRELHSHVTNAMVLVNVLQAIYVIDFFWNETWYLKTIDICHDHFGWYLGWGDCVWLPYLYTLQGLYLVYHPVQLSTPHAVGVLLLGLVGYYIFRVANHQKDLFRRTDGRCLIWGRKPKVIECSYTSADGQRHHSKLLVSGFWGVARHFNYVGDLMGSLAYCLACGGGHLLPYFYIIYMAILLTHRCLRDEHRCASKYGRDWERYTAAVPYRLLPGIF
Procedure, shortened: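 Whole-cell cholesterol synthesis in HL-60 cells, 24 h with inhibitor and sodium 2-¹³C-acetate; six concentrations plus blank, in triplicate. Newly made labeled cholesterol (m/z 372–379, 462–469) measured by GC-MS against cholestane and normalized to Bradford protein. % inhibition against untreated control fitted to a variable-slope sigmoid, bottom fixed at 0, giving IC50; BM 15.766 as reference.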

[3] = test system: Yarrowia lipolytica; assay: Antifungal activity against Yarrowia lipolytica DSM 1345 after 36 hrs by disc diffusion method; assay type: organism-based; settings: in vivo
[4] = test system: Nakaseomyces glabratus; assay: Antifungal activity against Candida glabrata DSM 11226 after 48 hrs; assay type: organism-based; settings: in vivo
Procedure, shortened: (§1)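 MIC against the yeast strains determined according to DIN 58940-84; clotrimazole as positive control.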

[5] = test system: Escherichia coli; assay: Antibacterial activity against Escherichia coli DSM 426 after 36 hrs by disc diffusion method; assay type: organism-based; settings: in vivo
[6] = Antibacterial activity against Streptococcus entericus DSM 14446 after 36 hrs by disc diffusion method
[7] = test system: Yarrowia lipolytica; assay: Antifungal activity against Yarrowia lipolytica DSM 1345 after 48 hrs; assay type: organism-based; settings: in vivo; procedure, shortened: as §1
[8] = test system: HL-60; assay: Cytotoxicity against human HL60 cells after 24 hrs by MTT assay; assay type: cell-based; settings: HL-60, 24 h
Procedure, shortened: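 MTT colorimetric assay on HL-60 promyelocytic leukemia cells (RPMI 1640, 10% FBS, no antibiotics, 37 °C, 5% CO2) as a preliminary screen for unspecific cytotoxicity; cisplatin as reference.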

[9] = Antibacterial activity against Pseudomonas antimicrobica DSM 8361 after 36 hrs by disc diffusion method; settings: burkholderia gladioli
[10] = Antibacterial activity against Staphylococcus equorum DSM 20675 after 36 hrs by disc diffusion method
[11] = Antifungal activity against Aspergillus brasiliensis DSM 1988 after 36 hrs by disc diffusion method
[12] = test system: Nakaseomyces glabratus; assay: Antifungal activity against Candida glabrata DSM 11226 after 36 hrs by disc diffusion method; assay type: organism-based; settings: in vivo
[13] = Antifungal activity against Hyphopichia burtonii DSM 70663 after 36 hrs by disc diffusion method
[14] = test system: Saccharomyces cerevisiae; assay: Antimicrobial activity against Saccharomyces cerevisiae DSM 1333 after 48 hrs; assay type: organism-based; settings: in vivo; procedure, shortened: as §1
[15] = target: T2, 7-dehydrocholesterol reductase (Homo sapiens) (UniProt Q9UBM7); assay: Inhibition of 7-dehydrocholesterol reductase in human HL60 cells assessed as accumulation of 7-dehydrocholesterol at 1 uM after 24 hrs by GC/MS analysis; assay type: cell-based; settings: HL-60
T2 sequence (whole entry): T1 sequence (Q9UBM7 whole entry)
Procedure, shortened: (§2)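 HL-60 cells (1 × 10⁶) in lipid-free HL-60 medium given inhibitor at 50 μM or 1 μM (ethanol blank) for 24 h at 37 °C, 5% CO2. Pellet saponified in 1 M NaOH, 1 h at 70 °C, then TBME microextraction with cholestane internal standard. GC-MS sterol pattern compared with blanks and with AY 9944 and BM 15.766 references.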

[16] = target: 3-beta-hydroxysteroid-Delta(8),Delta(7)-isomerase (Homo sapiens) (UniProt Q15125); assay: Inhibition of delta8,7-isomerase in human HL60 cells assessed as accumulation of zymostenol at 1 uM after 24 hrs by GC/MS analysis; assay type: cell-based; settings: HL-60; procedure, shortened: as §2
3-beta-hydroxysteroid-Delta(8),Delta(7)-isomerase (Homo sapiens), sequence (Q15125 whole entry): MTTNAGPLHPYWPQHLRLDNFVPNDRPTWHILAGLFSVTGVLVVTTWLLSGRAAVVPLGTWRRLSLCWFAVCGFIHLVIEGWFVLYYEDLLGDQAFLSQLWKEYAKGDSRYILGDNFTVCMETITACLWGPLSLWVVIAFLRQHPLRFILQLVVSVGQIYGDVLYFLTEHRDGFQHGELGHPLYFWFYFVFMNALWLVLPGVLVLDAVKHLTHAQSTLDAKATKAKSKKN

[17] = target: T2, 7-dehydrocholesterol reductase (Homo sapiens); assay: Inhibition of 7-dehydrocholesterol reductase in human HL60 cells assessed as accumulation of 7-dehydrocholesterol at 50 uM after 24 hrs by GC/MS analysis; assay type: cell-based; settings: HL-60; procedure, shortened: as §2
[18] = target: 3-beta-hydroxysteroid-Delta(8),Delta(7)-isomerase (Homo sapiens) (UniProt Q15125); assay: Inhibition of delta8,7-isomerase in human HL60 cells assessed as accumulation of zymostenol at 50 uM after 24 hrs by GC/MS analysis; assay type: cell-based; settings: HL-60; procedure, shortened: as §2

| IC50 [2] | MIC [4] | MIC [7] | MIC [14] | 7-DHCR inhibition (active/not active) [15] | inhibition (active/not active) [16] | 7-dehydrocholesterol accumulation (active/not active) [17] | isomerase inhibition (active/not active) [18] | Compound | Activity [1] | Activity [3] | Activity [5] | Activity [6] | IC50 [8] | Activity [9] | Activity [10] | Activity [11] | Activity [12] | Activity [13] |
| --- | --- | --- | --- | --- | --- | --- | --- | --- | --- | --- | --- | --- | --- | --- | --- | --- | --- | --- |
| 7.3 µM | > 20 µg/mL | > 20 µg/mL | > 20 µg/mL | Active |  |  |  | COc1cc2c(cc1O)CCN(CCc1ccc(OC)c(OC)c1)C2 | Non-toxic | Non-toxic | Non-toxic | Non-toxic | > 50 µM | Non-toxic | Non-toxic | Non-toxic | Non-toxic | Toxic |
|  | > 20 µg/mL | > 20 µg/mL | > 20 µg/mL | inactive | Active | inactive | Active | COc1ccc2c(c1)CCN(CCc1ccccc1)C2 | Non-toxic | Non-toxic | Non-toxic | Non-toxic | > 50 µM | Non-toxic | Non-toxic | Non-toxic | Non-toxic | Non-toxic |
|  | > 20 µg/mL | > 20 µg/mL | > 20 µg/mL | inactive |  | Active |  | Oc1ccc(CCN2CCc3cc(O)ccc3C2)cc1 | Non-toxic | Non-toxic | Non-toxic | Non-toxic | > 50 µM | Non-toxic | Non-toxic | Non-toxic | Non-toxic | Non-toxic |
|  | > 20 µg/mL | > 20 µg/mL | > 20 µg/mL | inactive | Active | inactive | Active | COc1ccc(CCN2CCc3cc4c(cc3C2)OCO4)cc1 | Non-toxic | Non-toxic | Non-toxic | Non-toxic | > 50 µM | Non-toxic | Non-toxic | Non-toxic | Non-toxic | Non-toxic |
|  | > 20 µg/mL | > 20 µg/mL | > 20 µg/mL | inactive | Active | inactive | Active | COc1ccc(CCN2CCc3cc(OC)c(OC)cc3C2)cc1 | Non-toxic | Non-toxic | Non-toxic | Non-toxic | > 50 µM | Non-toxic | Non-toxic | Non-toxic | Non-toxic | Non-toxic |
|  | > 20 µg/mL | > 20 µg/mL | > 20 µg/mL | Active |  | Active | Active | COc1cc2c(cc1O)CCN(CCc1ccc(F)cc1)C2 | Non-toxic | Non-toxic | Non-toxic | Non-toxic | > 50 µM | Non-toxic | Non-toxic | Non-toxic | Non-toxic | Toxic |
|  | > 20 µg/mL | > 20 µg/mL | > 20 µg/mL | inactive | Active | inactive | Active | COc1ccc(CCN2CCc3cc(OC)ccc3C2)cc1 | Non-toxic | Non-toxic | Non-toxic | Non-toxic | > 50 µM | Non-toxic | Non-toxic | Non-toxic | Non-toxic | Non-toxic |
|  | > 20 µg/mL | > 20 µg/mL | > 20 µg/mL | inactive |  | Active |  | COc1cc2c(cc1O)CCN(CCc1ccccc1OC)C2 | Non-toxic | Non-toxic | Non-toxic | Non-toxic | > 50 µM | Non-toxic | Non-toxic | Non-toxic | Non-toxic | Non-toxic |
|  | > 20 µg/mL | > 20 µg/mL | > 20 µg/mL | Active |  | Active | Active | COc1ccc(CCN2CCc3cc(O)c(OC)cc3C2)cc1 | Non-toxic | Non-toxic | Non-toxic | Non-toxic | > 50 µM | Non-toxic | Non-toxic | Non-toxic | Non-toxic | Toxic |
| 0.12 µM | > 20 µg/mL | > 20 µg/mL | > 20 µg/mL | Active |  |  |  | COc1cccc(CCN2CCc3cc(O)c(OC)cc3C2)c1 | Non-toxic | Non-toxic | Non-toxic | Non-toxic | > 50 µM | Non-toxic | Non-toxic | Non-toxic | Non-toxic | Non-toxic |
|  | > 20 µg/mL | > 20 µg/mL | > 20 µg/mL | inactive | inactive | inactive | inactive | COc1ccc(CCN2CCc3cc(OC)c(O)cc3C2)cc1 | Non-toxic | Non-toxic | Non-toxic | Non-toxic | > 50 µM | Non-toxic | Non-toxic | Non-toxic | Non-toxic | Non-toxic |
| 0.5 µM |  |  |  |  |  |  |  | O=C(O)c1ccc(CCN2CCN(C/C=C/c3ccc(Cl)cc3)CC2)cc1 |  |  |  |  |  |  |  |  |  |  |
|  | < 1 µg/mL | < 1 µg/mL | < 1 µg/mL |  |  |  |  | Clc1ccccc1C(c1ccccc1)(c1ccccc1)n1ccnc1 [CLOTRIMAZOLE] |  |  |  |  |  |  |  |  |  |  |
